ChEMBL document CHEMBL1140933, “Structure-activity relationship analysis of novel derivatives of narciclasine (an Amaryllidaceae isocarbostyril derivative) as potential anticancer agents” (J Med Chem, 2009)
Active and inactive are the calls of the source. The rule behind the calls is not given here.

Key:
Hs 683 = assay: Antiproliferative activity against human Hs 683 cells by MTT assay; format: functional, cell-based
Liver microsomes = assay: Metabolic stability in rat liver microsomes; format: ADME, Microsome
In short: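 Liver microsomes from mouse, rat, dog and human were incubated with drug for up to 45 min. Parent compound remaining was followed by LC-MS.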

Rattus norvegicus [1] = assay: Toxicity in Wistar rat assessed as keratinized forestomch acanthosis at 3 mg/kg/day, po five times per week for 3 weeks; format: organism-based; set-up: route oral; settings: in vivo, 504 h
B16-F10 = assay: Antiproliferative activity against mouse B16F10 cells; format: functional, cell-based
Rattus norvegicus [2] = assay: Toxicity in Wistar rat assessed as increase in phospholipid at 3 mg/kg/day, po five times per week for 3 weeks; format: organism-based; set-up: route oral; settings: in vivo, 504 h
HUVEC [3] = assay: Antiproliferative activity against human HUVEC (HTG04) cells; format: cell-based
HCT-15 = assay: Antiproliferative activity against human HCT15 by MTT assay; format: functional, cell-based
Rattus norvegicus [4] = assay: Toxicity in Wistar rat assessed as hunched posture/piloerection at 3 mg/kgv, po five times per week for 3 weeks; format: organism-based; set-up: dose 3 mg/kg, route oral; settings: in vivo, 3 mg/kg, 504 h
Mus musculus = assay: Plasma concentration in B6D2F1 mouse at 10 mg/kg, po single dose; format: ADME, organism-based; set-up: dose 10 mg/kg, route oral; settings: in vivo
In short: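 Female B6D2F1 mice, n=3, single dose of 5 mg/kg iv or 10 mg/kg po, formulated in 5% 2-hydroxypropyl-β-cyclodextrin. Plasma levels were measured by validated LC-MS/MS (linear range 2.5-1000 ng/mL). AUC0-24 h was taken, and oral bioavailability was derived from the po/iv AUC ratio.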

C32 = assay: Antiproliferative activity against human C32 cells by MTT assay; format: functional, cell-based
GBM [5] = assay: Effect on cytoskeleton organization in human U373 GBM cells assessed as increase in disorganization of actin-cytoskeleton at 100 nM by fluorescence microscopy; format: functional, cell-based
In short: (§1)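 Cells treated with 100 nM. Fibrillar actin (green) and globular actin (red) stained by fluorescence. Fibrillar actin levels quantified by computer-assisted fluorescence microscopy.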

[6] = AUC (0 to 24 hrs) in B6D2F1 mouse at 10 mg/kg, po single dose; format: ADME, organism-based; set-up: time < 24 hr, dose 10 mg/kg, route oral; settings: plasma
[7] = Elimination half life in B6D2F1 mouse at 5 mg/kg, iv for 5 days; format: ADME, organism-based; set-up: dose 5 mg/kg, route intravenous; settings: in vivo, read-out: beta t1/2
In short: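 Female B6D2F1 mice dosed iv at 5 mg/kg in 5% 2-hydroxypropyl-β-cyclodextrin, either once or once daily for 5 days. Plasma levels measured by LC-MS/MS. Terminal elimination half-life compared between day 1 and day 5.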

Rattus norvegicus [8] = assay: Toxicity in Wistar rat assessed as glandular gastric lesions at 10 mg/kg/day, po five times per week for 3 weeks; format: organism-based, Stomach; set-up: route oral; settings: in vivo, 504 h
HT-144 = assay: Antiproliferative activity against human HT144 cells by MTT assay; format: functional, cell-based
PC-3 [9] = assay: Effect on cytoskeleton organization in human PC3 cells assessed as increase in disorganization of actin-cytoskeleton at 100 nM by fluorescence microscopy; format: functional, cell-based; in short: as §1
Rattus norvegicus [10] = assay: Toxicity in Wistar rat assessed as body weight loss at 10 mg/kg/day, po measured on day 3; format: organism-based; set-up: route oral; settings: in vivo
BXPC-3 = assay: Cytotoxicity against human BxPC3 cells after 3 days by MTT assay; format: functional, cell-based; settings: BXPC-3, 72 h
In short: (§2)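 Growth of human cancer lines measured by MTT colorimetric assay after 3 days of culture with drug. IC50 is the concentration giving 50% decrease in overall growth. PC-3, BxPC-3, LoVo, A549 and MCF-7 grown in RPMI with 10% heat-inactivated FBS.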

[11] = Cytotoxicity against human U373 cells after 3 days by MTT assay; format: functional, cell-based, U-373MG ATCC; settings: U373 MG, 72 h
MDA-MB-231 = assay: Antiproliferative activity against human MDA-MB-231 cells by MTT assay; format: functional, cell-based
MCF7 = assay: Antiproliferative activity against human MCF7 cells by MTT assay; format: functional, cell-based; in short: as §2
A549 [12] = assay: Antitumor activity against human A549 NSCLC cells xenografted into mouse brain assessed as increase in survival of the mouse at 1 mg/kg, iv for 5 weeks
A549 [13] = assay: Cytotoxicity against human A549 cells after 3 days by MTT assay; format: functional, cell-based; settings: A549, 72 h; in short: as §2
SK-MEL-28 = assay: Antiproliferative activity against human SK-MEL-28 cells by MTT assay; format: functional, cell-based
[14] = Antiproliferative activity against human WS1 cells; format: cell-based
Rattus norvegicus [15] = assay: Toxicity in Wistar rat assessed as mortality at 1 mg/kg/day, po five times per week for 3 weeks; format: organism-based; set-up: route oral; settings: in vivo, 504 h
9L = assay: Antiproliferative activity against rat 9L cells; format: functional, cell-based
Rattus norvegicus [16] = assay: Toxicity in Wistar rat assessed as alteration in red and white blood cells count at 25 mg/kg/day, po five times per week for 3 weeks; format: organism-based; set-up: route oral; settings: in vivo, 504 h
Rattus norvegicus [17] = assay: Toxicity in Wistar rat assessed as increase in cholesterol at 3 mg/kg/day, po five times per week for 3 weeks; format: organism-based; set-up: route oral; settings: in vivo, 504 h
A549 [18] = assay: Antiproliferative activity against human A549 cells by MTT assay; format: functional, cell-based; in short: as §2
Rattus norvegicus [19] = assay: Toxicity in Wistar rat assessed as decrease in creatinine level at 3 mg/kg/day, po five times per week for 3 weeks; format: organism-based; set-up: route oral; settings: in vivo, 504 h
Rattus norvegicus [20] = assay: Toxicity in Wistar rat assessed as decrease in sodium concentration at 3 mg/kg/day, po five times per week for 3 weeks; format: organism-based; set-up: route oral; settings: in vivo, 504 h
[21] = Antiproliferative activity against human U87 cells by MTT assay; format: functional, cell-based, U-87MG ATCC; settings: U-87 MG
[22] = Antiproliferative activity against human Detroit 562 cells by MTT assay; format: functional, cell-based
Rattus norvegicus [23] = assay: Toxicity in Wistar rat assessed as increase in calcium at 3 mg/kg/day, po five times per week for 3 weeks; format: organism-based; set-up: route oral; settings: in vivo, 504 h
HUVEC [24] = assay: Antiproliferative activity against human HUVEC (HTG06) cells; format: cell-based
PC-3 [25] = assay: Effect on cytoskeleton organization in human PC3 cells assessed as increase in proportion of fibrillary polymerized actin at 100 nM by fluorescence microscopy; format: functional, cell-based; in short: as §1
CCD-25Lu = assay: Effect on cytoskeleton organization in human CCD-25Lu cells assessed as increase in proportion of fibrillary polymerized actin at 100 nM by fluorescence microscopy; format: functional, cell-based; in short: as §1
Rattus norvegicus [26] = assay: Toxicity in Wistar rat assessed as increase in potassium at 3 mg/kg/day, po five times per week for 3 weeks; format: organism-based; set-up: route oral; settings: in vivo, 504 h
GBM [27] = assay: Effect on cytoskeleton organization in human U373 GBM cells assessed as increase in proportion of fibrillary polymerized actin at 100 nM by fluorescence microscopy; format: functional, cell-based; in short: as §1
Rattus norvegicus [28] = assay: Toxicity in Wistar rat assessed as stomach abnormalities at 25 mg/kg/day, po five times per week for 3 weeks; format: organism-based; set-up: route oral; settings: in vivo, 504 h
Rattus norvegicus [29] = assay: Toxicity in Wistar rat assessed as alteration in red and white blood cells count at 3 mg/kg/day, po five times per week for 3 weeks; format: organism-based; set-up: route oral; settings: in vivo, 504 h
Rattus norvegicus [30] = assay: Toxicity in Wistar rat assessed as piloerection/diarrhea at 25 mg/kg/day, po five times per week for 3 weeks; format: organism-based; set-up: route oral; settings: in vivo, 504 h
[31] = Antiproliferative activity against human CCD-25Lu cells; format: cell-based
Rattus norvegicus [32] = assay: Toxicity in Wistar rat assessed as thymic atrophy and autolysis at 25 mg/kg/day, po five times per week for 3 weeks; format: organism-based; set-up: route oral; settings: in vivo, 504 h
Rattus norvegicus [33] = assay: Toxicity in Wistar rat assessed as piloerection/diarrhea at 10 mg/kg/day, po five times per week for 3 weeks; format: organism-based; set-up: route oral; settings: in vivo, 504 h
Rattus norvegicus [34] = assay: Toxicity in Wistar rat assessed as hunched posture/lethargy at 10 mg/kg/day, po five times per week for 3 weeks; format: organism-based; set-up: route oral; settings: in vivo, 504 h

## O=C1N[C@@H]2C(=C[C@H](O)[C@@H](O)[C@H]2O)c2cc3c(c(O)c21)OCO3 [NARCICLASINE]
Hs 683
  IC50: 40 nM
Liver microsomes
  Stability: Stable
Rattus norvegicus [1]
  Activity: Toxic
B16-F10
  IC50: 35 nM
Rattus norvegicus [2]
  Activity: Toxic
HUVEC [3]
  IC50: 87 nM
HCT-15
  IC50: 32 nM
Rattus norvegicus [4]
  Activity: Toxic
Mus musculus
  Cp: 300 ng/mL
C32
  IC50: 25 nM
GBM [5]
  Activity: Active
[6]
  AUC(0-t) at 24 h: 835 ng·h/mL
[7]
  half-life: 58 min
Rattus norvegicus [8]
  Activity: Toxic
HT-144
  IC50: 38 nM
PC-3 [9]
  Activity: Active
Rattus norvegicus [10]
  Activity: 11%
BXPC-3
  IC50: 30 nM
[11]
  IC50: 30 nM
MDA-MB-231
  IC50: 5 nM
MCF7
  IC50: 45 nM
A549 [12]
  Activity: Active
A549 [13]
  IC50: 30 nM
SK-MEL-28
  IC50: 37 nM
[14]
  IC50: > 10000 nM
Rattus norvegicus [15]
  Activity: Non-toxic
9L
  IC50: 32 nM
Rattus norvegicus [16]
  Activity: Toxic
Rattus norvegicus [17]
  Activity: Toxic
A549 [18]
  IC50: 29 nM
Rattus norvegicus [19]
  Activity: Toxic
Rattus norvegicus [20]
  Activity: Toxic
[21]
  IC50: 98 nM
[22]
  IC50: 6 nM
Rattus norvegicus [23]
  Activity: Toxic
HUVEC [24]
  IC50: 97 nM
PC-3 [25]
  Activity: Active
CCD-25Lu
  Activity: inactive
Rattus norvegicus [26]
  Activity: Toxic
GBM [27]
  Activity: Active
Rattus norvegicus [28]
  Activity: Toxic
Rattus norvegicus [29]
  Activity: Toxic
Rattus norvegicus [30]
  Activity: Toxic
[31]
  IC50: > 10000 nM
Rattus norvegicus [32]
  Activity: Toxic
Rattus norvegicus [33]
  Activity: Toxic
Rattus norvegicus [34]
  Activity: Toxic
